Only some compounds are listed: those with a hit (about 2.5% of all), similar ones and a draw of the others.
SIRT5 inh: sirtuin-5 (human) deacylase inhibition; Q9NXA8; Purified SirT5, succinyl-peptide AMC, trypsin-coupled fluorescence; inhibition, % at 15 µM; 330,000 compounds, 1.1% hits; in the data active = inhibition above about 15%
Target sequence (Q9NXA8 whole entry, looked up): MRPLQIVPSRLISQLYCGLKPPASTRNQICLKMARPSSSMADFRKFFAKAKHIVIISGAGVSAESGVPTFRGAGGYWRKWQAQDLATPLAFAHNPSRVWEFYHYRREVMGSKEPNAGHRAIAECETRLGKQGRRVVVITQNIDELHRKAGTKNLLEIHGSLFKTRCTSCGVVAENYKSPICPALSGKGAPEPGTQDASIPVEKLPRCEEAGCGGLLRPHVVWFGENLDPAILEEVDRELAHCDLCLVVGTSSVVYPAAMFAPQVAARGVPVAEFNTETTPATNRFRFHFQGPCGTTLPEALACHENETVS
miR122 inh: inhibitors of miR-122 in Huh7 cells; Huh7 miR-122 Renilla luciferase sensor, 48 h; neutral wells = 0, positive control = 100; activation (reporter increase), % at 12.5 µM; 340,000 compounds, 0.3% hits;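 active = mean replicate activation score at least 90 and every replicate individually at or above 90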;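 note: higher luciferase means less miR-122 activity so hits act as miR-122 inhibitors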
S100A4 inh HTS: blocks human S100A4 binding to myosin IIA peptide. 360,000 compounds, 0.14% hits. AID 652163. inhibition, % at 10.7 µM. P26447. S100A4/TAMRA-MyoIIA peptide fluorescence polarization;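 active = mean inhibition of at least 70% across replicates, with every replicate also reaching that level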
Target sequence (P26447 whole entry, looked up): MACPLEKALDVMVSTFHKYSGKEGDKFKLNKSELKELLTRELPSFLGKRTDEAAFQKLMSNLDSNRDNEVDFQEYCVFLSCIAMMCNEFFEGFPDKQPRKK
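Material: S100A4 monomer protein / Buffer or medium: 50 mM HEPES pH 7.2, 10 mM CaCl2, 100 mM KCl / Times: 5 min incubation before reading / Benchmarks: neutral control DMSO, positive control TFP / Reagent: labelled myosin peptide probe, 5 nM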
E-sel inducer: induces E-selectin expression in human endothelial cells; activation, % at 7.58 µM; 260,000 compounds, 0.37% hits; HUVEC E-selectin immunofluorescence imaging; normalized: neutral wells 0, TNF-alpha wells 100;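 active = mean E-selectin-positive cell signal at least 10% of the positive control, reached in at least 60% of replicates, without over 20% cell loss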
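Material: HUVEC primary endothelial cells; Amount: 3,000 cells per well; Dosing: single concentration; Medium: EGM-2 growth medium on 0.1% gelatin-coated wells; Read-out basis: percent E-selectin-positive cells; Signal: immunofluorescence imaging; Control set: TNF-alpha, DMSO.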
FGF22 binding: binders of recombinant human FGF22 by thermal shift; activity (Tm shift, normalised), % at 9.99 µM; AID 651658; 340,000 compounds, 1.5% hits; Q9HCT0; SYPRO orange fluorescence; percent of sucrose octasulfate shift, DMSO zero;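 active = mean Tm shift, scaled 0 neutral to 100 positive control, at about 1.3% or above, every replicate too, limit read from the data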
Target sequence (Q9HCT0 whole entry, looked up): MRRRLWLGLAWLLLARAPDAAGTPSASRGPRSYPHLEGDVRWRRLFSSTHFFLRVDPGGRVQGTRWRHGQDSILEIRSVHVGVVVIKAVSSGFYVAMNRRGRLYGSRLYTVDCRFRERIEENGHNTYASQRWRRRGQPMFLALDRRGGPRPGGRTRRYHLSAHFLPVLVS
A number is an active result; n = inactive; u = inconclusive; x = not tested or not shown; [ ] = remark or other dose.

SMILES	SIRT5 inh	miR122 inh	S100A4 inh HTS	E-sel inducer	FGF22 binding
Cc1ccc(C)n1-c1ccc(C(=O)Nc2ccccc2)cc1	n	x	n	n	43.4
CO[C@@H]1CN(C)C(=O)c2ccc(NC(=O)C3CCCC3)cc2OC[C@@H](C)N(CCC(F)(F)F)C[C@H]1C	n	n	n	n	n
COc1cc(C(=O)NCCc2cc3c(OC)ccc(OC)c3[nH]c2=O)cc(OC)c1OC	n	n	n	x	n
O=C(c1ccccc1)N1C[C@@H]2[C@H](c3ccccc31)[C@@H](CO)N2S(=O)(=O)c1ccccc1	n	n	n	n	n
COc1ccc(S(=O)(=O)Nc2ccc3c(c2)C(=O)N([C@H](C)CO)C[C@@H](C)[C@H](CN(C)C(=O)C2CCCCC2)OCCCC[C@@H](C)O3)cc1	n	n	n	n	1.5
C/C=C/c1cnc2c(c1)C(=O)N([C@@H](C)CO)C[C@H](C)[C@@H](CN(C)C(=O)Nc1ccc(F)cc1)O2	16	n	n	n	n
COc1ccc(S(=O)(=O)N(C)C[C@H]2OCCCC[C@@H](C)Oc3ccc(NS(=O)(=O)c4ccc(F)cc4)cc3C(=O)N([C@@H](C)CO)C[C@@H]2C)cc1	22.5	n	n	n	n
C[C@@H]1CN([C@H](C)CO)C(=O)c2cc(NS(=O)(=O)c3cn(C)cn3)ccc2O[C@@H](C)CCCCO[C@@H]1CN(C)Cc1ccc(C(=O)O)cc1	x	n	x	n	n
COc1ccc2c3c([nH]c2c1)[C@@H](CO)N(C(=O)c1ccncc1)CC31CN(C(=O)c2ccncc2)C1	x	x	n	n	n
O=S(=O)(O)c1ccc(O)c2cc(Nc3ccccc3)ccc12	62.8	n	n	n	n
CCN1/C(=C2\C(=O)N(c3ccccc3)N=C2C)C=Cc2cc(C)ccc21	n	x	n	n	43
COc1ccc(CNC(=S)Nc2cccc(OC)c2)cc1	n	n	n	x	n
Cc1cc(C(=O)CN2C(=O)NC3(CCC(C)CC3)C2=O)c(C)n1C (stereo not given)	n	n	n	n	43.3
CCC(C)C(CO)NCCCn1cnc2c(SC)ncnc21 (stereo not given)	26.2	n	n	n	n
C[C@@H]1CN([C@@H](C)CO)C(=O)c2cccc(NC(=O)c3ccncc3)c2O[C@@H]1CN(C)C	n	112.0[16.7 µM]	n	x	n
COCc1cn(CC[C@H]2CC[C@@H](NC(=O)Nc3ccccc3)[C@H](CO)O2)nn1	n	x	n	n	n
O=C(Cc1ccccc1)N1CC(=O)N2[C@H](CO)[C@H](c3ccc(Br)cc3)[C@@H]2C1	n	x	n	n	x
CCCCCNCC(=O)Nc1cc(C(F)(F)F)ccc1OCCOC	n	x	n	x	43.9
CCC(=O)N1CC2(C1)[C@@H](c1ccccc1)[C@@H](CO)N2S(=O)(=O)Cc1ccccc1	n	x	n	n	n
C[C@@H]1CN([C@H](C)CO)C(=O)c2cccc(NS(=O)(=O)c3ccccc3)c2O[C@H]1CN(C)Cc1ccc(Cl)c(Cl)c1	n	n	n	x	n
Cc1cc2cc(CNC(=O)c3ccc(S(=O)(=O)N4CCCCC4)cc3)ccc2n1C	n	n	n	82	n
CO[C@@H]1CN(C)C(=O)c2cc(NC(=O)c3ccc(Oc4ccccc4)cc3)ccc2OC[C@H](C)NC[C@H]1C	100	x	n	n	n
O=C(NCc1ccco1)c1ccc(Br)c(S(=O)(=O)N2CCCCC2)c1	n	x	n	x	x
Cc1noc(C)c1NC(=O)N(C)C[C@@H]1Oc2c(NC(=O)C3CC3)cccc2C(=O)N([C@H](C)CO)C[C@@H]1C	n	n	n	n	n
Cc1cccc(-c2ccc([C@H]3[C@H](CO)N4CCCCN(S(=O)(=O)c5cccc(C)c5)C[C@@H]34)cc2)c1	18.8	n	n	n	n
SMILES	SIRT5 inh	miR122 inh	S100A4 inh HTS	E-sel inducer	FGF22 binding
Cc1cc2cc(CNC(=O)c3ccc(S(=O)(=O)N4CCCC4)cc3)ccc2n1C	n	n	121	u	n
Cc1ccc(-c2ccc3c(c2)O[C@H](CN(C)C(=O)Nc2ccc(F)cc2)[C@H](C)CN([C@H](C)CO)S3(=O)=O)cc1	n	n	n	n	n
CCOC(=O)C1(Cc2cccc(Cl)c2)CCCN(C(=O)C2CC2)C1 (stereo not given)	n	n	n	x	43.0
CCCC#Cc1cnc2c(c1)C(=O)N([C@H](C)CO)C[C@H](C)[C@H](CN(C)C(=O)Nc1cccc(F)c1)O2	n	n	n	n	n
Fc1ccc(-c2nnc3ccccn23)cc1	n	n	n	n	43
O=C(Oc1c(Br)cc([N+](=O)[O-])cc1Br)c1cccnc1	n	x	n	n	44
CCCNC(=O)C[C@H]1CC[C@H]2[C@@H](COC[C@@H](O)CN2C(=O)C2CCOCC2)O1	n	n	n	n	n
C[C@@H]1CN([C@H](C)CO)C(=O)c2cc(-c3ccccc3)cnc2O[C@@H]1CN(C)C(=O)c1cccnc1	16	x	n	n	n
CO[C@H]1CN(C)C(=O)c2cc(NS(=O)(=O)c3ccc(Oc4ccccc4)cc3)ccc2OC[C@H](C)NC[C@H]1C	28	n	n	n	n
Cc1ccc(Nc2ccc(C(=O)O)cc2[N+](=O)[O-])cc1	n	x	n	x	n
CC1=CC(C)(C)N(C(=O)CCl)c2ccccc21	n	x	n	n	n
CC(C)c1cn(CC[C@H]2CC[C@H](NS(=O)(=O)c3ccc(F)cc3)[C@@H](CO)O2)nn1	20.2	x	n	n	n
CC(C)CC#Cc1ccc2c(c1)O[C@@H](CN(C)C)[C@H](C)CN([C@H](C)CO)S2(=O)=O	n	n	n	n	n
O=C(c1ccc2c(c1)OCO2)N1CC(=O)N2[C@H](CO)[C@@H](c3ccc(C#CCC4CCCC4)cc3)[C@H]2C1	16	x	n	n	n
O=C(Nc1ccccc1)N1CC(=O)N2[C@@H](CO)[C@H](c3ccc(C#Cc4cccnc4)cc3)[C@@H]2C1	n	x	n	n	x
C[C@H](CO)N1C[C@H](C)[C@H](CN(C)C)Oc2cc(C3=CCCC3)ccc2S1(=O)=O	n	n	98	n	n
COc1ccccc1N1CCN(/N=C/c2cc(OC)c(O)c(OC)c2)CC1	n	n	n	n	n
C[C@H](CO)N1C[C@H](C)[C@H](CN(C)C(=O)Nc2cccc(Oc3ccccn3)c2)OCc2cn(nn2)CCCC1=O	x	n	x	n	x
CC1=C(C(=O)OCC2CCCO2)C(c2coc3ccc(C)cc3c2=O)C2=C(CCCC2=O)N1 (stereo not given)	n	n	n	x	64
COC(=O)C1=C(C)N(Cc2cccc(C(F)(F)F)c2)C(=NCc2ccc(C(F)(F)F)cc2)NC1c1ccccc1C(F)(F)F (stereo not given)	n	x	n	n	n
COc1ccc(S(=O)(=O)N2CCCCN3[C@H](CO)[C@H](c4ccc(C#CC(C)C)cc4)[C@H]3C2)cc1	20	n	n	n	n
C[C@H](CO)N1C[C@H](C)[C@H](CN(C)S(=O)(=O)c2ccc(F)cc2)Oc2cc(C3=CCCC3)ccc2S1(=O)=O	n	n	n	n	n
C=CCn1c(=N)n(CC(=O)c2ccc(Br)s2)c2ccccc21	n	n	n	69.2	n
CCN(CC)C(=O)CSc1nc2c(sc(=S)n2-c2ccccc2OC)c(=O)n1-c1ccccc1	n	n	n	n	n
COc1ccc(CN(C)C[C@H]2Oc3ccc(NC(=O)NC(C)C)cc3C(=O)N([C@H](C)CO)C[C@@H]2C)cc1	n	n	n	n	n

From PubChem BioAssay
